Data as given in ChEMBL document CHEMBL4373643, “Synthesis and biological evaluation of structurally diverse α-conformationally restricted chalcones and related analogues” (Medchemcomm, 2019).

Key:
[1] = system: NCI-H460; test: Cytotoxicity against human NCI-H460 cells assessed as reduction in cell viability incubated for 48 hrs by SRB assay; type: functional; details: NCI-H460, 48 h
Method in brief: (§1)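 Cells from ATCC, plated at 7000–8000 cells/well in DMEM with 5% FBS and 1% gentamicin and left 24 h at 37 °C, 5% CO2. Compounds from a 10 mg mL–1 DMSO stock were serially diluted and added for 48 h. Cells were fixed with TCA (10% final), stained with SRB, and the dye solubilized in 10 mM Tris. A540 was normalized to A630, and GI50 was taken as 50% reduction in net protein increase.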

[2] = system: DU-145; test: Cytotoxicity against human DU145 cells assessed as reduction in cell viability incubated for 48 hrs by SRB assay; type: functional; details: DU-145, 48 h; method in brief: as §1
[3] = system: HUVEC; test: Cytotoxicity against HUVEC assessed as reduction in cell viability incubated for 48 hrs by SRB assay; type: cell-based; details: human
Method in brief: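 HUVECs were grown in M200 with VEGF kit supplements in collagen I coated flasks, then plated at 9000 cells/well and given 48 h to attach. Compounds were added as 10-fold serial dilutions in M200 with LSGS kit, 1% gentamicin and 1% amphotericin B. Growth was read by SRB assay, and GI50 was taken as the concentration inhibiting growth by 50%.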

[4] = biological target: Tubulin; test: Inhibition of tubulin polymerization (unknown origin) incubated for 10 mins by spectrophotometry; type: protein-complex assay, Homo sapiens
[5] = system: SK-OV-3; test: Cytotoxicity against human SKOV3 cells assessed as reduction in cell viability incubated for 48 hrs by SRB assay; type: functional; details: SK-OV-3, 48 h; method in brief: as §1
[6] = Selectivity index, ratio of GI50 for HUVEC to GI50 for human SKOV3 cells; type: toxicity; details: HUVEC versus SKOV3 cells, read-out: RatioGI50
[7] = biological target: Tubulin (Homo sapiens) (UniProt P68371+Q9H4B7+P0DPH7+P68366+Q13509+Q71U36+P04350+Q3ZCM7+P07437+P68363+Q9BQE3+Q6PEY2+Q13885+Q9BVA1+Q9BUF5); test: Inhibition of [3H]colchicine binding to tubulin (unknown origin) at 5 uM incubated for 10 mins by scintillation counting method relative to control; type: protein-complex assay
[8] = Selectivity index, ratio of GI50 for HUVEC to GI50 for human DU145 cells; type: toxicity; details: HUVEC versus DU145 cells, read-out: RatioGI50
[9] = Selectivity index, ratio of GI50 for HUVEC to GI50 for human NCI-H460 cells; type: toxicity; details: HUVEC versus NCI-H460 cells, read-out: RatioGI50

Compound	IC50 [4] [µM]	inhibition [7] [%]	GI50 [1] [µM]	GI50 [2] [µM]	Activity [3]	GI50 [5] [µM]	selectivity ratio [6]	selectivity ratio [8]	selectivity ratio [9]
COc1ccc2c(c1Br)CC/C(=C\c1cc(OC)c(OC)c(OC)c1)C2=O	> 20		22.6	27.6		29.6			
CC(=O)O[C@H]1C(=O)[C@@]2(C)[C@H]([C@H](OC(=O)c3ccccc3)[C@]3(O)C[C@H](OC(=O)[C@H](O)[C@@H](NC(=O)c4ccccc4)c4ccccc4)C(C)=C1C3(C)C)[C@]1(OC(C)=O)CO[C@@H]1C[C@@H]2O [PACLITAXEL]			0.00165	0.00152		0.00136			
COc1cccc2c1C(=O)c1c(O)c3c(c(O)c1C2=O)C[C@@](O)(C(=O)CO)C[C@@H]3O[C@H]1C[C@H](N)[C@H](O)[C@H](C)O1 [DOXORUBICIN]			0.0547	0.108		0.0875			
COc1cc(Cc2ccc3c([N+](=O)[O-])c(OC)ccc3c2O)cc(OC)c1OC			22.9	18.6		21			
COc1ccc(/C=C\c2cc(OC)c(OC)c(OC)c2)cc1O [COMBRETASTATIN A4]			0.005	0.00602		0.00506			
COc1cc(Cc2ccc3c(Br)c(OC)ccc3c2O)cc(OC)c1OC			5.92	6.17		18.3			
COc1ccc2c(c1)CC/C(=C\c1cc(OC)c(OC)c(OC)c1)C2=O	> 20		22.4	22.6		40.3			
COc1ccc2c(c1Br)CCC/C(=C\c1cc(OC)c(OC)c(OC)c1)C2=O	> 20		4.44	9.91		8.5			
COc1cc(Cc2ccc3c(O)c(OC)ccc3c2O)cc(OC)c1OC			24.4	23.4		21.9			
COc1cc(Cc2ccc3c(N)c(OC)ccc3c2O)cc(OC)c1OC			65.2	49.7		16.4			
COc1cc(/C=C2\CCc3c(ccc(OC)c3[N+](=O)[O-])C2=O)cc(OC)c1OC	> 20		36.3	37.6		23.5			

More lines, main results first:

IC50 [4] [µM]	inhibition [7] [%]	Compound	GI50 [1] [µM]	GI50 [2] [µM]	Activity [3]	GI50 [5] [µM]	selectivity ratio [6]	selectivity ratio [8]	selectivity ratio [9]
17		COc1ccc2c(O)c(Cc3cc(OC)c(OC)c(OC)c3)ccc2c1	13.4	8.84	Toxic	7.5			
> 20		COc1ccc2c(c1N)CC/C(=C\c1cc(OC)c(OC)c(OC)c1)C2=O	46.4	32.4	Toxic	> 135			
> 20		COc1ccc2c(c1Br)CC[C@H]1[C@H](c3cc(OC)c(OC)c(OC)c3)[C@@H]21	59.2	61.5		108			
> 20		COc1ccc2c(c1C#N)CC/C(=C\c1cc(OC)c(OC)c(OC)c1)C2=O	44.4	57.2		33.3			
> 20		COc1ccc2c(c1)CC[C@H]1[C@H](c3cc(OC)c(OC)c(OC)c3)[C@@H]21	38.8	41.1		54.5			
> 20	0.34	COc1ccc2c(c1N)CCC/C(=C\c1cc(OC)c(OC)c(OC)c1)C2=O	0.733	0.237	Non-Toxic	0.936	100	100	100
> 20		COc1ccc2c(c1O)CCC(=C\c1cc(OC)c(OC)c(OC)c1)/C2=N\O	22.8	23.9		38.2			
> 20		COc1cc(/C=C2\CCCc3c(ccc(OC)c3[N+](=O)[O-])C2=O)cc(OC)c1OC	5.96	5.94		16.1			
> 20		COc1ccc2c(c1Br)CCC(=C\c1cc(OC)c(OC)c(OC)c1)/C2=N\O	47	50.1		80.1			
> 20	14	COc1ccc2c(c1O)CCC/C(=C\c1cc(OC)c(OC)c(OC)c1)C2=O	0.635	0.456	Non-Toxic	0.941	10	10	10
> 20		COc1ccc2c(c1O)CC/C(=C\c1cc(OC)c(OC)c(OC)c1)C2=O	6.44	5.49	Toxic	6.29			
> 20		COc1ccc2c(c1)CCC/C(=C\c1cc(OC)c(OC)c(OC)c1)C2=O	6.57	9.71		12			
